pKi: −log10 of the molar value.
Columns and labels:
[1] = Inhibition of HTLV-1 protease; parameters: species or system Human T-cell leukemia virus type I
[2] = tested on: Human T-cell leukemia virus type I; assay: Inhibition of HTLV-1 protease at 80 uM using (RE(Edans)TKVLVVQPK(Dabsyl)R) substrate by fluorescence-based assay
Summary of the method: (§1)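 HTLV-1 PR (aspartic protease, homodimer) activity was measured in a fluorescence-based assay. Inhibitors were tested at 80, 40 and 8 μM, and the read-out was percent inhibition. A percentage efficiency index (PEI) was then calculated from the percent inhibition value and the molecular weight.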

[3] = tested on: Human T-cell leukemia virus type I; assay: Inhibition of HTLV-1 protease at 8 uM using (RE(Edans)TKVLVVQPK(Dabsyl)R) substrate by fluorescence-based assay; summary of the method: as §1
[4] = tested on: Human T-cell leukemia virus type I; assay: Inhibition of HTLV-1 protease at 40 uM using (RE(Edans)TKVLVVQPK(Dabsyl)R) substrate by fluorescence-based assay; summary of the method: as §1

pKi [1] | SMILES | inhibition [2] [%] | inhibition [3] [%] | inhibition [4] [%]
< 4.70 | Cc1c(O)cccc1C(=O)N[C@@H](CSc1ccccc1)[C@H](O)CN1C[C@H]2CCCC[C@H]2C[C@H]1C(=O)NC(C)(C)C |  |  | 
5.46 | CC(C)(C)NC(=O)[C@@H]1CN(Cc2cccnc2)CCN1C[C@@H](O)C[C@@H](Cc1ccccc1)C(=O)N[C@H]1c2ccccc2C[C@H]1O | 95.4 | 71.8 | 91.2
< 4.70 | CC(C)(C)NC(=O)[C@@H]1C[C@@H]2CCCC[C@@H]2CN1C[C@@H](O)[C@H](Cc1ccccc1)NC(=O)[C@H](CC(N)=O)NC(=O)c1ccc2ccccc2n1 |  |  | 
< 4.70 | CC(C)CN(C[C@@H](O)[C@H](Cc1ccccc1)NC(=O)O[C@H]1CCOC1)S(=O)(=O)c1ccc(N)cc1 |  |  | 
 | CC(C)(C)NC(=O)[C@@H]1CNCCN1C[C@@H](O)C[C@@H](Cc1ccccc1)C(=O)N[C@H]1c2ccccc2C[C@H]1O | 60.8 | 16.8 | 45.1

Reference: ChEMBL document CHEMBL3352256 (J Med Chem, 2014)
